PMC9536290 (Clinical Infectious Diseases: An Official Publication of …, 2022)
“And” between values parts separate entries of the source, which are not always exact repeats. Equal values may be shown once.

Assays:
[1] = test system: HIV-1 with A364V mutation; experiment: Phenotypic resistance of participant virus with A364V; assay type: cell-based; details: virus of 1 participant (200 mg) with full conversion to A364V
[2] = test system: triple-mutant polymorph (R361K/V362I/L363M); details: cited from earlier work
[3] = observed in other studies; cited from earlier work
[4] = Phase IIa monotherapy study: plasma pharmacokinetics; assay type: in vivo, HIV-1–positive, treatment-naive adults; details: for Accumulation ratio AUC0-τ, geometric mean (% CVb) / Accumulation ratio Cmax, geometric mean (% CVb) / Accumulation ratio Cτ, geometric mean (% CVb): steady state vs day 1; for Tmax / AUC(0-t): human
Summary of the method: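 Oral doses were given once daily with food: part 1 for 10 days, part 2 for 7 days. Plasma drug was measured by LC-MS/MS (range 3.00–1000 ng/mL). Noncompartmental parameters were AUC0-24, Cmax and tmax on day 1, and AUC0-τ, Cmax and Cτ at steady state (day 8, 9 or 10 in part 1; day 7 in part 2). Accumulation ratios were steady state vs day 1, and dose proportionality used a power model. Participants vomiting within 1× tmax were excluded.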

HIV-1 = experiment: Phase IIa monotherapy study: antiviral effect; assay type: in vivo, HIV-1–positive, treatment-naive adults; details: for Plasma HIV-1 RNA change from baseline to nadir, mean (SD): n = 6; for Modeled plasma HIV-1 RNA maximum change (nadir), least squares mean (90% CI): mixed-effects model
Summary of the method: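 Randomized, double-blind, placebo-controlled oral monotherapy, once daily after a moderate-fat meal (≥400 calories, ≥120 from fat) taken 30 minutes before dosing. Part 1: 10 or 200 mg for 10 days. Part 2: 40–140 mg for 7 days, then combination ART from day 8. Plasma HIV-1 RNA endpoints were maximum change and change to day 11 (part 1) or day 8 (part 2). Maximum change was fitted by a mixed-effects linear model; dose–response by an Emax model pooling both parts (ED50).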

[5] = 10 mg once daily, part 1 (10 days)
[6] = 40 mg once daily, part 2 (7 days)
[7] = 80 mg once daily, part 2 (7 days)
[8] = 140 mg once daily, part 2 (7 days)
[9] = 200 mg once daily, part 1 (10 days)

In the case of `C=C(C)[C@@H]1CC[C@]2(NCCN3CCS(=O)(=O)CC3)CC[C@]3(C)[C@H](CC[C@@H]4[C@@]5(C)CC=C(C6=CC[C@@](CF)(C(=O)O)CC6)C(C)(C)[C@@H]5CC[C@]43C)[C@@H]12` [GSK’254], the “Fold change in half maximal inhibitory concentration (phenotypic resistance)” value [1] is listed as 132 fold, the EC90 ([2]; read-out: 3× protein-binding adjusted 90% effective concentration (3× PBA EC90)) is listed as 150 nM and the EC50 ([2]; read-out: Half maximal effective concentration (EC50)) is listed as 3 nM. For the same molecule, the “3× protein-binding adjusted 90% effective concentration (3× PBA EC90)” value ([2]; target trough concentration) was 0.11 µg/mL, the Terminal phase half-life [3] was ~ 24 hours and the “Accumulation ratio AUC0-τ, geometric mean (% CVb)” value ([4]; 10 mg once daily) was 1.54 (24.5). The “Accumulation ratio Cmax, geometric mean (% CVb)” value ([4]; 10 mg once daily) was 0.93 (171.7), the “Accumulation ratio Cτ, geometric mean (% CVb)” value (“Accumulation ratio Cτ … (% CVb)” below) ([4]; 10 mg once daily) was 1.48 (22.2) and the “Accumulation ratio AUC0-τ, geometric mean (% CVb)” value ([4]; 40 mg once daily) was 2.29 (11.2). For the same molecule, the “Accumulation ratio Cmax, geometric mean (% CVb)” value ([4]; 40 mg once daily) was 2.03 (24.4), the “Accumulation ratio Cτ … (% CVb)” value ([4]; 40 mg once daily) was 2.30 (6.4) and the “Accumulation ratio AUC0-τ, geometric mean (% CVb)” value ([4]; 80 mg once daily) was 1.93 (18.6). For the same molecule, the “Accumulation ratio Cmax, geometric mean (% CVb)” value ([4]; 80 mg once daily) was 1.73 (17.6), the “Accumulation ratio Cτ … (% CVb)” value ([4]; 80 mg once daily) was 1.94 (20.8) and the “Accumulation ratio Cmax, geometric mean (% CVb)” value ([4]; 140 mg once daily) was 2.02 (37.5). The “Accumulation ratio Cτ … (% CVb)” value ([4]; 140 mg once daily) was 1.90 (16.0), the “Accumulation ratio AUC0-τ, geometric mean (% CVb)” value ([4]; 200 mg once daily) was 2.25 (72.1) and the “Accumulation ratio Cmax, geometric mean (% CVb)” value ([4]; 200 mg once daily) was 1.98 (69.4). The “Accumulation ratio Cτ … (% CVb)” value ([4]; 200 mg once daily) was 1.98 (61.2), the “Dose proportionality of plasma PK” value ([4]; 10-200 mg) was “generally dose proportional to 140 mg but non-proportional between 140 and 200 mg” and the Tmax ([4]; plasma, oral, Median tmax across all doses, steady state, 10-200 mg) was 4.02 to 5.48 h. It also gave an AUC(0-t) ([4]; plasma, po, 10 mg) of 700 ng·h/mL, an AUC(0-t) ([4]; plasma, po, 40 mg) of 3250 ng·h/mL and an AUC(0-t) ([4]; plasma, po, 80 mg) of 6120 ng·h/mL. It also gave an AUC(0-t) ([4]; plasma, po, 140 mg) of 14000 ng·h/mL, a Tmax ([4]; plasma, po, 140 mg, tmax, median (range), repeat dose 140 mg once daily, day 7 (part 2), plasma, n = 6) of 4.08 h and an AUC(0-t) ([4]; plasma, po, 200 mg) of 12400 ng·h/mL. The Tmax ([4]; plasma, po, 200 mg, tmax, median (range), repeat dose 200 mg once daily, Day 8, 9, or 10 (part 1), plasma, n = 6) was 5.48 h, the “Dose proportionality power model estimated slope (90% CI) for Cτ” value ([4]; repeat administration, steady state) was 1.14 (90% CI: 1.02–1.26) and the “CL/F (apparent oral clearance), geometric mean (% CVb)” value (“CL/F … (% CVb)” for short) ([4]; repeat dose 40 mg once daily, day 7 (part 2), n = 6) was 5360 (26.8) mL/h. The “CL/F … (% CVb)” value ([4]; repeat dose 80 mg once daily, day 7 (part 2), n = 6) was 6765 (26.7) mL/h, the “CL/F … (% CVb)” value ([4]; repeat dose 140 mg once daily, day 7 (part 2), n = 6) was 4779 (27.9) mL/h and the “CL/F … (% CVb)” value ([4]; repeat dose 200 mg once daily, Day 8, 9, or 10 (part 1), n = 6) was 7159 (18.4) mL/h. The “AUC0-τ, geometric mean (% CVb)” value ([4]; repeat dose 200 mg once daily, Day 8, 9, or 10 (part 1), plasma, n = 6) was 27.90 (18.4) µg∗h/mL, the “Mean trough concentration relative to target trough concentration” value ([4]; ≥40-mg groups (all dose groups except 10 mg)) was greater than 110 ng/mL and the “Maximum change in HIV-1 RNA” value (HIV-1; 10 mg once daily, 10 days) was −0.4 log10. For the same molecule, the “Plasma HIV-1 RNA change from baseline to nadir, mean (SD)” value (HIV-1; [5]) was −0.36 (0.25) log10 copies/mL, the “Modeled plasma HIV-1 RNA maximum change (nadir), least squares mean (90% CI)” value (HIV-1; [5]) was −0.34 (−.67 to −.00) log10 copies/mL and the “Plasma HIV-1 RNA change from baseline to primary endpoint, mean (SD)” value (HIV-1; 10 mg once daily, part 1, Day 11, n = 6) was −0.22 (0.31) log10 copies/mL. The “Maximum change in HIV-1 RNA” value (HIV-1; 40 mg once daily, 7 days) was −1.2 log10, the “Plasma HIV-1 RNA change from baseline to nadir, mean (SD)” value (HIV-1; [6]) was −1.18 (0.44) log10 copies/mL and the “Modeled plasma HIV-1 RNA maximum change (nadir), least squares mean (90% CI)” value (HIV-1; [6]) was −1.05 (−1.29 to −.82) log10 copies/mL. The “Plasma HIV-1 RNA change from baseline to primary endpoint, mean (SD)” value (HIV-1; 40 mg once daily, part 2, Day 8, n = 6) was −1.18 (0.44) log10 copies/mL, the “Maximum change in HIV-1 RNA” value (HIV-1; 80 mg once daily, 7 days) was −1.0 log10 and the “Plasma HIV-1 RNA change from baseline to nadir, mean (SD)” value (HIV-1; [7]) was −1.02 (0.33) log10 copies/mL. For the same molecule, the “Modeled plasma HIV-1 RNA maximum change (nadir), least squares mean (90% CI)” value (HIV-1; [7]) was −0.94 (−1.16 to −.72) log10 copies/mL, the “Plasma HIV-1 RNA change from baseline to primary endpoint, mean (SD)” value (HIV-1; 80 mg once daily, part 2, Day 8, n = 6) was −1.02 (0.33) log10 copies/mL and the “Maximum change in HIV-1 RNA” value (HIV-1; 140 mg once daily, 7 days) was −1.5 log10. For the same molecule, the “Plasma HIV-1 RNA change from baseline to nadir, mean (SD)” value (HIV-1; [8]) was −1.49 (0.27) log10 copies/mL, the “Modeled plasma HIV-1 RNA maximum change (nadir), least squares mean (90% CI)” value (HIV-1; [8]) was −1.49 (−1.70 to − 1.28) log10 copies/mL and the “Plasma HIV-1 RNA change from baseline to primary endpoint, mean (SD)” value (HIV-1; 140 mg once daily, part 2, Day 8, n = 6) was −1.45 (0.24) log10 copies/mL. The “Maximum change in HIV-1 RNA” value (HIV-1; 200 mg once daily, 10 days) was −2.0 log10, the “Plasma HIV-1 RNA change from baseline to nadir, mean (SD)” value (HIV-1; [9]) was −2.01 (0.33) log10 copies/mL and the “Modeled plasma HIV-1 RNA maximum change (nadir), least squares mean (90% CI)” value (HIV-1; [9]) was −1.93 (−2.24 to −1.62) log10 copies/mL. The “Plasma HIV-1 RNA change from baseline to primary endpoint, mean (SD)” value (HIV-1; 200 mg once daily, part 1, Day 11, n = 6) was −1.96 (0.34) log10 copies/mL, the “Maximum mean decline from baseline in HIV-1 RNA” value (HIV-1; 10-mg dose) was 0.36 log10 and the “Participants with >1.5-log10 decline in HIV-1 RNA from baseline at Day 8” value (HIV-1; 40-mg group (n = 6)) was 1 participants. For the same molecule, the “Maximum mean decline in HIV-1 RNA” value (HIV-1; 140-mg group) was 1.5 log10, the “Participants with >1.5-log10 decline in HIV-1 RNA from baseline at Day 8” value (HIV-1; 140-mg group (n = 6)) was 3 participants and the “Maximum mean decline in HIV-1 RNA” value (HIV-1; 200-mg group) was 2.0 log10. The “Decline from baseline in HIV-1 RNA at day 11 in all participants” value (HIV-1; 200-mg group, day 11) was greater than 1.5 log10, the “Half maximal effective dose (ED50)” value (HIV-1; Emax nonlinear model, maximum change in HIV-1 RNA to day 8 vs dose, once daily) was 42.67 mg and 42.7 mg and ~ 43 mg and the “Decline in HIV-1 RNA” value (HIV-1; doses ≥40 mg, regardless of dosing duration) was no less than 1 log10. For the same molecule, the “Potency as an antiviral (maximum change in HIV-1 RNA)” value (HIV-1; monotherapy) was 2 log10, the “Median time to nadir in HIV-1 RNA” value (HIV-1; part 1 (10 days dosing)) was 11.5 days and the “Median time to nadir in HIV-1 RNA” value (HIV-1; part 2 (7 days dosing)) was 8.0 days.
